Assay outcomes (PubChem BioAssay)
Rows were chosen to be rich in hits. Some 3.5% of all compounds tested hit in one or more screens of this group.
Env fusion inh – inhibitors of HIV Env-mediated cell fusion; 360,000 compounds, 1.1% hits; inhibition, % at 12.3 µM; HeLa-JRFL Env/CEM21 cell fusion, luciferase;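 active = mean replicate inhibition score of at least 50 and every replicate individually at or above 50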;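 note: 0% = plate neutral controls and 100% = maraviroc near 300 nM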
rRNA inh HTS – selective bacterial rRNA inhibition in E. coli; E. coli WT GFP vs humanized-ribosome RFP mutants, fluorescence, 24 h; hits give low values; DMSO median 0, no signal -100; GFP signal change (wild-type ribosome), % (concentration not given with the values); 350,000 compounds, 1.6% hits; AID 720706;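 active = significant combined selectivity score with lowered wild-type GFP, culture density cut under 30%, mutant RFP and density less affected; inactive = any of these conditions unmet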
PGC1a acetyl inh – modulators of PGC1a acetylation; U2OS PGC1a acetylation, AlphaScreen anti-acetyl-lysine; with virally co-expressed GCN5 acetyltransferase; inhibition, % at 15.6 µM; 350,000 compounds, 0.17% hits; AID 651687;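 active = every replicate shows inhibition of at least 40%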;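 note: 0% = neutral control wells and 100% = positive control wells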
FGF22 binding – binders of recombinant human FGF22 by thermal shift; Q9HCT0; SYPRO orange fluorescence; percent of sucrose octasulfate shift, DMSO zero; activity (Tm shift, normalised), % at 9.99 µM; 340,000 compounds, 1.5% hits;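 active = mean Tm shift, scaled 0 neutral to 100 positive control, at about 1.3% or above, every replicate too, limit read from the data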
Cneo AK release – Cryptococcus neoformans lysis via adenylate kinase release | lysis activity, % at 15 µM | 360,000 compounds, 0.2% hits | C. neoformans lysis, adenylate kinase release luminescence, 4 h; normalised: neutral wells 0, clomiphene wells 100 | AID 651654;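 active = mean lysis activity across replicates of at least 80%, whatever share of replicates individually reach that level; inactive = mean lysis activity below 80%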
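read-out = cell lysis signal | test system = log-phase Cryptococcus neoformans yeast cells | input = cells at 5 × 10^6 per mL | medium = fresh YPD growth medium | signal = luminescent adenylate kinase detection reagent | timing = 4 h at 37 °C static, read 1 h later | dosing = single dose | controls = Clomiphene as positive lysis control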
ERAP1 inh – ERAP1 (human) enzyme inhibition; recombinant ERAP1, Leu-AMC fluorescence, 60 min; inhibition, % at 10.7 µM; Q9NZ08; 340,000 compounds, 0.15% hits;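 active = mean replicate inhibition of at least 30%, or all replicates individually reaching that 30% level; inactive = mean below 30% and not every replicate reaching it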;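 note: 0% = neutral control wells and 100% = L-leucinethiol positive control wells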
Target sequence (Q9NZ08 whole entry, looked up): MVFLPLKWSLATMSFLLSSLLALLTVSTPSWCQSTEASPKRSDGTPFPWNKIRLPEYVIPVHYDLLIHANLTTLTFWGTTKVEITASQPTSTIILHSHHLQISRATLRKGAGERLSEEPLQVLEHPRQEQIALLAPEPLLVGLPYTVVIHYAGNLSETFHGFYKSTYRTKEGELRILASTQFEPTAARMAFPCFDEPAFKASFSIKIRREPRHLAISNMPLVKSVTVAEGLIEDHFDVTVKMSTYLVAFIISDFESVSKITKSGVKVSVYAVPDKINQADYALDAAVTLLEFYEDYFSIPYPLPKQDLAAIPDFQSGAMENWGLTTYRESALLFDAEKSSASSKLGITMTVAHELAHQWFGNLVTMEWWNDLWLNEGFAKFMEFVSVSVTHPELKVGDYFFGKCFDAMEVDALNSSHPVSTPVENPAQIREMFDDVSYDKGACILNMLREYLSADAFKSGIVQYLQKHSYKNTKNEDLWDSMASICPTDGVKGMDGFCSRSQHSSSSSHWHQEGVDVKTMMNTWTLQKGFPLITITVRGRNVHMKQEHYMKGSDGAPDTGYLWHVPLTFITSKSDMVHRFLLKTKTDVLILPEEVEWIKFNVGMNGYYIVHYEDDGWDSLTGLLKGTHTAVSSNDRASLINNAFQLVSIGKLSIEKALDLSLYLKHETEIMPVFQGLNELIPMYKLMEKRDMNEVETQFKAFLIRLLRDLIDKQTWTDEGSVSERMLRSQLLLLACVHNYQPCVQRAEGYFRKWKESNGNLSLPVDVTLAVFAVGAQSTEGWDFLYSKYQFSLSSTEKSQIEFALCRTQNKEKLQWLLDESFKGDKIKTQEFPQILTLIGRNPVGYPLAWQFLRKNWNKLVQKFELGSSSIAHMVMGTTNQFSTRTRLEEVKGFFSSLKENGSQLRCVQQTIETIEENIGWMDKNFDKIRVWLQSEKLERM
* marks the source's active call; other numbers are inactive results; ! = not confirmed by another sample; [ ] = remark or other dose.

Results for CN1CCCCc2c1nc1c(c2N)CCCC1 ?
Env fusion inh: -58; PGC1a acetyl inh: -5; Cneo AK release: 0

What do the screens show for `CCOc1ccccc1NC(=O)Nc1cccc(C(C)=O)c1`?
Env fusion inh: -65; PGC1a acetyl inh: 3; Cneo AK release: -1

Results for COc1ccc(NC(=O)Nc2cnccn2)c(OC)c1 ?
Env fusion inh: 57*; rRNA inh HTS: 1; FGF22 binding: 0; Cneo AK release: 0; ERAP1 inh: 1

How did O=C(NCCN1CCOCC1)c1cnn2c(-c3ccccc3)cc(-c3ccccc3)nc12 do in these assays?
Env fusion inh: -43; PGC1a acetyl inh: -36

Results for CCCCc1c(-c2ccccc2OC)ncn1Cc1ccc(OC)cc1 ?
Env fusion inh: 61*; rRNA inh HTS: -56; FGF22 binding: 0; ERAP1 inh: 7

What do the screens show for `O=C(COC(=O)c1cccnc1Cl)Nc1ncc(Cl)cc1Cl`?
Env fusion inh: 18; rRNA inh HTS: -12; PGC1a acetyl inh: 2; FGF22 binding: 42; Cneo AK release: -2; ERAP1 inh: -4

Results for CCn1ccnc1CNC(=O)CC1C(=O)NCCN1Cc1ccccc1F (stereo not given) ?
Env fusion inh: -9; rRNA inh HTS: 9; PGC1a acetyl inh: 8; FGF22 binding: 1; Cneo AK release: 0

What do the screens show for `CCNC(=S)N/N=C/c1ccc(F)cc1`?
Env fusion inh: 4; rRNA inh HTS: -1; FGF22 binding: 0; ERAP1 inh: -3

What do the screens show for `O=C(N/N=C1\CCCc2oc(C(=O)O)cc21)c1ccccc1`?
Env fusion inh: 14; rRNA inh HTS: 13; PGC1a acetyl inh: -1; FGF22 binding: 43*; Cneo AK release: 0; ERAP1 inh: 4

Results for COc1ccc(N(C)C(=O)Cc2c(C(=O)O)[nH]c3ccccc23)c(OC)c1 ?
Env fusion inh: 17; rRNA inh HTS: 8; PGC1a acetyl inh: 4; FGF22 binding: 44*; ERAP1 inh: -6

What do the screens show for `COc1ccc(C(=O)NC(=S)NNC(=O)c2ccccc2O)cc1`?
Env fusion inh: 5; rRNA inh HTS: 8; FGF22 binding: 1; Cneo AK release: 4; ERAP1 inh: -1

How did COC(=O)C1=C(C)Nc2nc(-c3ccccc3)nn2C1c1ccc(C)o1 (stereo not given) do in these assays?
Env fusion inh: -81; rRNA inh HTS: -22*; PGC1a acetyl inh: -12; FGF22 binding: 0; Cneo AK release: -2

How did CCN(CC)S(=O)(=O)c1ccc(Cl)c(C(=O)NCc2ccco2)c1 do in these assays?
Env fusion inh: -14; rRNA inh HTS: 8; FGF22 binding: 0; ERAP1 inh: 0

Results for CC1(C)CC(NS(=O)(=O)c2ccccc2)CC(C)(C)N1 ?
PGC1a acetyl inh: 20; Cneo AK release: 1

How did Cc1ncc(CO)c(/C=N/NC(=S)Nc2ccc(Cl)c(Cl)c2)c1O do in these assays?
Env fusion inh: 9; rRNA inh HTS: -54; FGF22 binding: 1.5*; ERAP1 inh: -3

How did CCc1ccccc1NC(=O)c1nnn(CC(=O)Nc2cccc(C)c2)c1N do in these assays?
Env fusion inh: -73; PGC1a acetyl inh: 2; Cneo AK release: -1; ERAP1 inh: -5

How did S=C(c1ccc(-c2ccccc2)cc1)N1CCOCC1 do in these assays?
Env fusion inh: 63*; rRNA inh HTS: -23; PGC1a acetyl inh: -2; FGF22 binding: 0; Cneo AK release: -6; ERAP1 inh: -3

Results for CC(=O)Nc1cccc(-c2cc(NC(C)=O)c3ncc(-c4cccc(C(C)=O)c4)n3c2)c1 ?
rRNA inh HTS: 1; PGC1a acetyl inh: -2; FGF22 binding: 43*; Cneo AK release: 1; ERAP1 inh: 6

What do the screens show for `COc1cccc(NC(=O)CN(C)C(=O)Cn2[nH]c(=O)c3ccccc3c2=O)c1`?
Env fusion inh: -1; rRNA inh HTS: -8; Cneo AK release: -1; ERAP1 inh: 1

Results for CCCCNC(=O)c1ccc(CS(=O)(=O)c2ccccc2OC)o1 ?
Env fusion inh: -9; rRNA inh HTS: -1; PGC1a acetyl inh: 44*; FGF22 binding: 0; Cneo AK release: 3; ERAP1 inh: -1

What do the screens show for `CCN(CC)C(=O)[C@H]1C[C@@H]2[C@H](C[C@@H](c3ccccc3)[C@H]1C)N(c1ccc(F)cc1)C(=O)N2CCCOc1ccccc1`?
Env fusion inh: -29; rRNA inh HTS: 18; FGF22 binding: 43*; ERAP1 inh: -3

How did O=C(Cc1ccccn1)NCC[C@H]1CC[C@H](NC(=O)Nc2ccc(C(F)(F)F)cc2)[C@H](CO)O1 do in these assays?
Env fusion inh: -6[16.7 µM]; rRNA inh HTS: 1; PGC1a acetyl inh: 48*; FGF22 binding: 0; Cneo AK release: -2; ERAP1 inh: -3

Results for COc1cccc(-c2cccc(-c3nc(C(=O)NCCCN4CCOCC4)cc4c3[C@H](CCO)N(S(=O)C(C)(C)C)C4)c2)c1 (stereo not given in full) ?
Env fusion inh: 18; rRNA inh HTS: -16; PGC1a acetyl inh: -6; FGF22 binding: 0; Cneo AK release: 0; ERAP1 inh: -2

What do the screens show for `CCc1nc2c(OCc3ccc(C(F)(F)F)cc3)cccn2c1N(C=O)Cc1ccc(OC)cc1`?
Env fusion inh: 56*; rRNA inh HTS: -7; PGC1a acetyl inh: 6; FGF22 binding: 0; Cneo AK release: 2; ERAP1 inh: 0

Results for O=C1/C(=C/c2ccc(N3CCOCC3)o2)SC(=Nc2ccccc2)N1CCc1c[nH]c2ccccc12 ?
PGC1a acetyl inh: 62*; Cneo AK release: 8

What do the screens show for `C[C@H]1CN([C@@H](C)CO)S(=O)(=O)c2ccc(Br)cc2O[C@H]1CN(C)S(=O)(=O)c1ccccc1F`?
Env fusion inh: inconclusive; rRNA inh HTS: 6; PGC1a acetyl inh: -30; FGF22 binding: 0; Cneo AK release: 104*!; ERAP1 inh: -2

How did COc1cccc(CNC(=O)C[C@@H]2C=C[C@H](NC(=O)C3CCC3)[C@H](CO)O2)c1 do in these assays?
Env fusion inh: 65*[16.7 µM]; rRNA inh HTS: 1; PGC1a acetyl inh: -5; FGF22 binding: 0; Cneo AK release: -15; ERAP1 inh: -9
